SMILES strings stand for the structures. *1 amine or outer side, *2 acyl side, *3 side chain or, on linkers, in order; H or OH if unused. Where a SMILES comes first, the peptide text is derived from it. [ ]: non-standard residue; d: D form. The star is where a group is joined. Phe(ψ(S)CH(OH)CH2N)Pro = O=C([C@@H]1CCCN1C[C@H](O)[C@H](Cc1ccccc1)N[*:1])[*:2]; Ahppa(3S,4S) = O=C(C[C@H](O)[C@H](Cc1ccccc1)N[*:1])[*:2]; X1 = CC(C)C[C@H](N[*:1])[C@@H](O)CN1CCC[C@H]1C(=O)[*:2]; X2 = O=C([C@@H]1CCCN1C[C@H](Cc1ccccc1)N[*:1])[*:2]; Sta = CC(C)C[C@H](N)[C@@H](O)CC(=O)O; Boc = CC(C)(C)OC(=O)* A value given as a limit tells only on which side of the number the result lay.

The target in one assay is T1, Human immunodeficiency virus type 1 protease (Human immunodeficiency virus 1, UniProt Q72874). In words: Inhibitory activity against HIV Protease was measured at pH 6.4 and 37 degrees C. Summed up: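 Recombinant HIV protease expressed in E. coli; substrate Ac-Thr-Ile-Met-Gln-Arg-NH2 varied 0.5–10 mM. Inhibitor added in DMSO (final 1–3%), preincubated with enzyme 10 min before substrate started the reaction. Initial rates by HPLC and fluorometric assays. Ki from fitting initial velocities to the competitive inhibition equation; each is the average of three or more independent determinations.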
As usually defined, the Ki is a measure of affinity in units of concentration, obtained from inhibition or displacement. High values mean a looser hold on the target, low ones a stronger hold on the target. As for `CC[C@H](C)[C@H](NC(=O)[C@@H]1CCCN1C[C@H](O)[C@H](CC(C)C)NC(=O)[C@H](CC(N)=O)NC(=O)[C@H](CC(C)C)NC(C)=O)C(=O)OC`, the Ki is above 10000 nM.

`CC[C@H](C)[C@H](NC(=O)C[C@H](O)[C@H](Cc1ccccc1)NC(=O)[C@H](CC(N)=O)NC(=O)[C@H](CC(C)C)NC(=O)[C@H](CO)NC(C)=O)C(=O)N[C@H](C(=O)OC)C(C)C` (Ac-SLN[Ahppa(3S,4S)]IV-OMe): affinity was put at a Ki of 8000 nM.

Compound `CC[C@H](C)[C@H](NC(=O)[C@@H]1CCCN1C[C@H](O)[C@H](CC(C)C)NC(=O)[C@H](CC(N)=O)NC(=O)[C@H](CC(C)C)NC(=O)[C@H](CO)NC(C)=O)C(=O)OC` (Ac-SLN[X1]I-OMe) registered a Ki of 980 nM.

In turn, `CC[C@H](C)[C@H](NC(=O)[C@@H]1CCCN1C[C@H](O)[C@H](CC(C)C)NC(=O)[C@H](CC(N)=O)NC(=O)[C@H](CC(C)C)NC(=O)[C@H](CO)NC(C)=O)C(=O)N[C@H](C(=O)OC)C(C)C` (Ac-SLN[X1]IV-OMe) registered a Ki of 118 nM.

A further assay concerns the target T1, Human immunodeficiency virus type 1 protease. Put plainly: Inhibition of HIV protease at pH 6.4, 37 degree C.
In the case of `CC[C@@H](C)[C@H](NC(=O)[C@@H]1CCCN1C[C@@H](O)[C@H](Cc1ccccc1)NC(=O)[C@H](CC(N)=O)NC(=O)[C@H](CC(C)C)NC(C)=O)C(=O)N[C@H](C(=O)OC)C(C)C`, the affinity, expressed as Ki, was 21 nM.

On to `COC(=O)[C@@H](NC(=O)[C@@H](NC(=O)CNC[C@H](O)[C@H](Cc1ccccc1)NC(=O)[C@H](C)NC(=O)[C@H](C)N)C(C)C)C(C)C`, for which affinity was put at a Ki of 18 nM.

`CC[C@H](C)[C@H](NC(=O)[C@H](Cc1ccccc1)NC[C@H](O)[C@H](Cc1ccccc1)NC(=O)OC(C)(C)C)C(=O)N[C@@H](Cc1ccccc1)C(=O)OC` returned a Ki of 0.6 nM.

`CC[C@H](C)[C@H](NC(=O)[C@@H]1CCCN1C[C@H](O)[C@H](CC(C)C)NC(=O)[C@H](CC(N)=O)NC(=O)[C@H](CC(C)C)NC(C)=O)C(=O)N[C@H](C(=O)OC)C(C)C` (Ac-LN[X1]IV-OMe): affinity was put at a Ki of 21 nM.

In turn, `CC[C@H](C)[C@H](NC(=O)[C@@H]1CCCN1C[C@H](O)[C@H](Cc1ccccc1)NC(=O)[C@H](CC(N)=O)NC(=O)[C@H](CC(C)C)NC(=O)[C@H](CO)NC(C)=O)C(=O)OC` (Ac-SLN[Phe(ψ(S)CH(OH)CH2N)Pro]I-OMe) came in with a Ki of 420 nM.

Compound `CC[C@H](C)[C@H](NC(=O)[C@@H]1CCCN1C[C@H](O)[C@H](Cc1ccccc1)NC(=O)[C@H](CC(N)=O)NC(=O)[C@H](CC(C)C)NC(=O)[C@H](CO)NC(C)=O)C(=O)N[C@H](C(=O)OC)C(C)C` (Ac-SLN[Phe(ψ(S)CH(OH)CH2N)Pro]IV-OMe) showed a Ki of 0.66 nM.

`CC[C@H](C)[C@H](NC(=O)C[C@H](O)[C@H](CC(C)C)NC(=O)[C@H](CC(N)=O)NC(=O)[C@H](CC(C)C)NC(=O)[C@H](CO)NC(C)=O)C(=O)N[C@H](C(=O)OC)C(C)C` (Ac-SLN[Sta]IV-OMe) showed a Ki of 1060 nM.

`COC(=O)[C@@H](NC(=O)[C@@H](NC(=O)C[C@H](O)[C@H](Cc1ccccc1)NC(=O)[C@H](CC(N)=O)NC(=O)[C@H](CCC(N)=O)NC(=O)[C@H](CO)NC(C)=O)C(C)C)C(C)C` (Ac-SQN[Ahppa(3S,4S)]VV-OMe): the affinity corresponds to a Ki of 39000 nM.

With `CC(=O)N[C@@H](CO)C(=O)N[C@@H](CCC(N)=O)C(=O)N[C@@H](CC(N)=O)C(=O)N[C@@H](Cc1ccccc1)CN1CCC[C@H]1C(=O)N[C@H](C(=O)N[C@H](C(N)=O)C(C)C)C(C)C` (Ac-SQN[X2]VV-NH2), affinity was put at a Ki of 13000 nM.

Turning to `CC[C@H](C)[C@H](NC(=O)C[C@H](O)[C@H](Cc1ccccc1)NC(=O)[C@H](CC(N)=O)NC(=O)[C@H](CC(C)C)NC(=O)[C@H](CO)NC(=O)OC(C)(C)C)C(=O)N[C@H](C(=O)OC)C(C)C` (Boc-SLN[Ahppa(3S,4S)]IV-OMe), the inhibition constant (Ki) came to 2640 nM.

These data come from ChEMBL document CHEMBL1124753, “Hydroxyethylamine analogues of the p17/p24 substrate cleavage site are tight-binding inhibitors of HIV protease” (J Med Chem, 1990).
